High-throughput results as filed in PubChem.
HTRA1 inh – HTRA1 (human) protease inhibition | recombinant HTRA1, FP-rhodamine activity-based probe, fluorescence polarization | inhibition, % at 5.96 µM | 340,000 compounds, 0.5% hits; in the data active means inhibition above about 36%;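 further: 0% = enzyme with DMSO and 100% = wells lacking enzyme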
ABHD4 inh – ABHD4 (mouse) inhibition, primary FP screen; 370,000 compounds, 0.54% hits; purified mABHD4, FP-Rh probe fluorescence polarization; Q8VD66; inhibition, % at 8.92 µM; AID 720543;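 active means inhibition exceeding the mean over every tested compound plus 3 SD, cut at about 30% in these data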;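 further: 0% = plate median of compound wells and 100% = S159A mutant with DMSO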
Target sequence (Q8VD66 whole entry, looked up): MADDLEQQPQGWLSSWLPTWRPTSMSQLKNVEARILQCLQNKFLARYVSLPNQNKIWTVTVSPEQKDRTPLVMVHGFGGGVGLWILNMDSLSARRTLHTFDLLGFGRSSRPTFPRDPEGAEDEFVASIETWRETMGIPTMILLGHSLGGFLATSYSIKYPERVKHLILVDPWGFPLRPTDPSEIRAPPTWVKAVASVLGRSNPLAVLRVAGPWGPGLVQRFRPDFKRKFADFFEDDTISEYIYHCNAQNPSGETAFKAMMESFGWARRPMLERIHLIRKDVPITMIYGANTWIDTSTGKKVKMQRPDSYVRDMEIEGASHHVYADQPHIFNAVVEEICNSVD
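Doses – 8.92 µM, single dose · Material – wild-type mouse ABHD4 protein · Replication – single well per compound (singlicate) · Measure – percent inhibition of probe binding, normalized to plate controls · Schedule – 45 min compound pre-incubation plus 60 min probe step, 25 °C · Detection – fluorescence polarization with parallel and perpendicular emission, 525/598 nm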
DAGLB inhibitor – diacylglycerol lipase beta (human) inhibition. Q8NCG7. HEK293T DAGLB membrane lysate, EnzChek fluorogenic substrate. inhibition, % at 5.17 µM. 340,000 compounds, 0.059% hits. AID 504411; in the data active means inhibition above about 34%;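 further: 0% = enzyme with vehicle and 100% = wells lacking enzyme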
SIAE inh – inhibitors of human sialic acid acetylesterase SIAE | inhibition, % at 9.66 µM | SIAE FP-Rh probe binding, fluorescence polarization | 370,000 compounds, 0.69% hits;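 active means inhibition above a cutoff: mean of compounds within the control limits plus 3 SD of those, cut at about 17% in these data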;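 further: 0% = plate median of compound wells and 100% = probe without SIAE protein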
TCR CD3 inh – human TCR-CD3 binding inhibition. 360,000 compounds, 0.37% hits. inhibition, % at 9.4 µM. TAMRA-labeled TCR probe fluorescence, biochemical. AID 651800; in the data active means inhibition above about 19%;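 further: recombinant mutant TCR 2C K166C tagged with TAMRA read by polarization; 0% = receptor in buffer alone and 100% = receptor with positive control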
mABHD4 conf – ABHD4 (mouse) inhibition, FP confirmation; AID 720658; 1,800 compounds, 55% hits; inhibition, % at 8.92 µM; shares compounds with ABHD4 inh; purified mABHD4, FP-Rh probe fluorescence polarization;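 active means mean inhibition across replicates above the hit cutoff set in the primary screen, cut at about 30% in these data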;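 further: 0% = wild-type ABHD4 with DMSO and 100% = catalytically dead S159A mutant with DMSO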
* marks the source's active call; other numbers are inactive results; / = not tested or not shown. In the library only some 1.5% were active in any assay of this set; here they are far more common.

SMILES	HTRA1 inh	ABHD4 inh	DAGLB inhibitor	SIAE inh	TCR CD3 inh	mABHD4 conf
COC(=O)c1sc(NC(=O)COc2ccccc2)nc1C	-5	-2	-15	-4	-6	/
COc1cc(C2NCC(c3ccc(Cl)cc3Cl)c3c2[nH]c2ccccc32)cc(OC)c1OC (configuration not stated)	-33	44*	-1	0	-5	59*
COc1ccc2nc(-c3ccc(CN4CCC(c5nc6ccccc6[nH]5)CC4)cc3)c(-c3ccccc3)nc2c1	/	8	/	-4	-1	/
COc1ccccc1C(=O)Nc1ccc(N2CCCCC2)cc1	-2	-1	3	-11	-1	/
Cc1cc(N2CCN(C(=O)OC(C)(C)C)C[C@@H]2C)ccc1Br	/	-2	/	2	-1	/
COc1ccccc1N(C)S(=O)(=O)c1ccc(Cl)c(C(=O)N2CCC2)c1	3	0	0	-2	4	/
COC(=O)Cc1nnn2c1CC(OC)c1cc(Br)ccc1-2 (configuration not stated)	/	1	/	2	0	/
COc1cc(/C=N/N(c2ccccc2)c2ccccc2)ccc1O	31	14	0	14	-3	/
O=C(C(=O)N1CCN(C(=O)c2ccco2)CC1)c1cc2ccccc2o1	/	8	/	1	6	/
NC(=O)c1ncn([C@@H]2O[C@H](C(=O)N[C@H](Cc3c[nH]c4ccccc34)C(=O)NCC(=O)N3CCCCC3)[C@@H](O)[C@H]2O)n1	/	4	/	6	0	/
O=C(O)CSc1cc(NS(=O)(=O)c2cccc([N+](=O)[O-])c2)c2ccccc2c1O	22	41*	-10	11	-5	34*
Cc1ccc(NCc2ccccc2O)cc1	4	-10	-2	1	5	/
COc1ccccc1[C@@H]1C(c2ccccc2)=NN(c2ccc(Br)cc2)[C@H]1C(=O)N1CCOC1=O	-14	49*	-1	-6	1	-2
CC(=O)OC(C(=O)NC1CCCCC1)c1cccc(F)c1 (configuration not stated)	2	7	1	5	8	/
NNC(=S)Nc1cccc(-c2n[nH]c(=S)o2)c1	8	35*	3	0	-1	22
COC(=O)CNC(=O)C1Nc2ccc(OC(F)(F)F)cc2C2C=CCC12 (configuration not stated)	27	47*	-6	5	-1	-4
COC(=O)C1=C(C)N(Cc2ccc(C(F)(F)F)cc2)C(=NCC2CC2)NC1c1ccccc1C(F)(F)F (configuration not stated)	/	9	/	-7	-1	/
N#CCC(=O)NNc1c([N+](=O)[O-])cc(C(F)(F)F)cc1[N+](=O)[O-]	/	43*	/	7	-8	5
COc1cccc(C=NN(C)c2c([N+](=O)[O-])cc(C(F)(F)F)cc2[N+](=O)[O-])c1O	/	45*	/	9	2	49*
NNc1nc2c(Cl)ccc(Cl)c2s1	8	39*	-2	10	7	48*
CCc1ccccc1Nc1ccc(C(=O)O)cc1N	14	19	4	3	12	/
CC(=Nc1ccc(O)cc1)c1sc2ccccc2c1O	10	39*	-47	2	8	0
NC(N)=N/N=C(\N=Nc1ccccc1)c1ccc(Cl)cc1	29	44*	11	2	-4	55*
CN(C(=O)Cn1cnc2ccccc2c1=O)C1CCS(=O)(=O)C1 (configuration not stated)	-2	50*	-3	7	-3	-9
Cc1cc(NCCCCCCCNc2cc(C)nc3cc([N+](=O)[O-])ccc23)c2ccc([N+](=O)[O-])cc2n1	8	32*	10	4	-10	40*
COc1cc(/C=C/C(=O)O)cc(S(=O)(=O)Nc2cc(Cl)c(Cl)cc2Cl)c1OC	-11	32*	10	2	6	35*
CCc1ccccc1Nc1nc2ccccc2n1CC	1	1	0	7	2	/
CCOC(=O)N1CCN(C(=O)C[C@H]2C[C@@]3(C(=O)OC)C(=C[C@H](COCc4ccccc4)O[C@@H]3C)N(Cc3ccco3)C2=O)CC1	/	-1	/	0	/	/
COc1ccc(C2CC(=O)C(c3ccc(Cl)cc3)=CN2Cc2ccccc2)cc1 (configuration not stated)	/	0	/	-3	1	/
COc1ccc(OC)c(N2Cc3cc(C)c(C)cc3C2)c1	31	30*	7	9	-1	36*
